# Rev-erbA mod: Rev-erb alpha (human) modulation. AID 1259318. activity, % at 10 µM. Rev-erbα–FITC-DNA binding, fluorescence polarization, 90 min. 0.79% of 370,000 active;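 active = activity above about 14%, limit read from the data; passing the limit was not always enough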;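 note: 0% = DMSO wells with 35 nM protein and 100% = DMSO wells with 750 nM protein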
# Target sequence (P20393 whole entry, looked up): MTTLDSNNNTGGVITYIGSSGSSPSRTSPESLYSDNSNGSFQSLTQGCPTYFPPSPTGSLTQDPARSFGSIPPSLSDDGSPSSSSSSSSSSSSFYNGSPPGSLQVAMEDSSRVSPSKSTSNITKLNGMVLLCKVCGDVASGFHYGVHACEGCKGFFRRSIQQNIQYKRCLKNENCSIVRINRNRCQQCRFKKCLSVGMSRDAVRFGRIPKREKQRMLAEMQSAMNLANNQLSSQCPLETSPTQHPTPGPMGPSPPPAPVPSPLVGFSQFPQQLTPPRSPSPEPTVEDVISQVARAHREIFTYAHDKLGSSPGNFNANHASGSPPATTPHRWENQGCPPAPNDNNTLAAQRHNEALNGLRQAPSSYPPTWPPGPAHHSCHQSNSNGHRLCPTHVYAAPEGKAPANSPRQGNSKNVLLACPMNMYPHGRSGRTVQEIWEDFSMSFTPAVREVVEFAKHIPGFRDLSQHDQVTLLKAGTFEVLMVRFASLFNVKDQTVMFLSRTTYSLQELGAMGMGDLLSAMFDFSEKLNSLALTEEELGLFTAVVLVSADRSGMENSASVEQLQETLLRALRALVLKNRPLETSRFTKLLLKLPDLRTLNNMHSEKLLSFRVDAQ
# ASAP1 inh: inhibitors of human ASAP1 ArfGAP activity; 0.19% of 360,000 active; inhibition, % at 16.5 µM; ASAP1-stimulated ARF1 GTP hydrolysis, GDP FP detection; AID 624377; in the data active = inhibition above about 25%;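 note: 0% = vehicle with enzyme and substrate and 100% = no enzyme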
# bovine MsrA act: activates bovine MsrA enzyme. purified bovine MsrA, absorbance read-out. activation, % at 10.6 µM. 0.3% of 360,000 active; in the data active = activation above about 7.5%;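 note: 0% = vehicle and 100% = reference activator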
# MsrA inhibitor: bovine MsrA inhibition. purified bovine MsrA, absorbance read-out. inhibition, % at 15.5 µM. 0.75% of 360,000 active. AID 651718; in the data active = inhibition above about 4.5%;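 note: 0% = vehicle wells with enzyme and 100% = reference inhibitor wells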
# HGIII-sPLA2 inh: Blocks human group III sPLA2 activity. QFRET BODIPY PC-A2 liposome hydrolysis, fluorescence. 0.56% of 370,000 active. inhibition, % at 12.2 µM. Q9NZ20;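 active = inhibition above mean plus 3 SD of compounds lying within the high and low control bounds, cut at about 19% in these data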;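 note: 0% = median of test compound wells and 100% = no enzyme DMSO wells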
# ARFGAP1 inh: rat ARFGAP1 inhibition; Q62848; Arfgap1-stimulated ARF1 GTP hydrolysis, GDP FP detection; inhibition, % at 16.5 µM; 0.26% of 360,000 active; AID 651572;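 active = inhibition above a per-plate limit, mean inhibition of low control wells plus 3 SD, cut at about 25% in these data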;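 note: 0% = DMSO wells with enzyme and 100% = wells lacking Arfgap1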
#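 Material – truncated rat Arfgap1 GAP domain · Buffer or medium – HEPES-based buffer, pH 7.5 · Reagent – human ARF1(Δ1-17)-GTP substrate · Dosing – 16.5 µM single point, 1.26% DMSO · Schedule – GTP hydrolysis reaction 2 h at 25 °C · Technique – GDP detection by fluorescence polarization · Benchmarks – No-Arfgap1 wells (100%) versus DMSO full-reaction wells (0%) · Repeats – single replicate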
# ARFGAP1 inh conf: confirmation of rat ARFGAP1 inhibitors | inhibition, % at 16.5 µM | shares compounds with ARFGAP1 inh | ARFGAP1-stimulated ARF1 GTP hydrolysis, GDP tracer FP | 30% of 890 active;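 active = average inhibition over triplicates above the hit cutoff set in the earlier primary screen, cut at about 25% in these data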;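 note: 0% = Arfgap1 plus ARF1-GTP with DMSO and 100% = wells lacking Arfgap1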
# Starred values were filed as active, the others as inactive; nt = no result given. In the library only some 2.7% were active in any assay of this set; here they are far more common.
SMILES,Rev-erbA mod,ASAP1 inh,bovine MsrA act,MsrA inhibitor,HGIII-sPLA2 inh,ARFGAP1 inh,ARFGAP1 inh conf
COc1cccc(Nc2nc(-c3sc(NC(=O)c4ccccc4)nc3C)cs2)c1,-5,12,-3,1,5,26*,15
Cc1cc(C)nc(NC2=NCC(=O)N2c2ccccc2)n1,1,-2,-6,2,-2,-5,nt
N/C(=N\N=C\c1ccc(O)c(O)c1)c1nonc1N,5,5,-2,4,16,16,nt
CC1(c2nnnn2Cc2ccccc2)CCC(=O)N1c1ccc(N2CCOCC2)cc1 (centres undefined),2,18,-8,2,16,-18,nt
CCOC(=O)N1CCN(C(=O)C[C@@H]2C(=O)N3CCCC4=C3[C@@]2(C(=O)OCC)CCC4)CC1,6,nt,nt,nt,-1,nt,nt
Cc1c(C)c2c(c(C)c1OC(=O)CCC(=O)OCCO)CCC(C)(CCCC(C)CCCC(C)CCCC(C)C)O2 (centres undefined),3,nt,nt,nt,nt,nt,nt
COc1ccc2cc(C(=O)/C=C/c3cc(OC)c(O)c(OC)c3)ccc2c1,-1,14,-4,0,-10,26*,13
COc1ccc(-n2c(SCC(=O)Nc3nccs3)nc3sc4c(c3c2=O)CCN(C)C4)cc1,-1,9,-2,2,-10,25*,27*
OC(c1ccccc1)(c1ccccc1)C1CCN(CCCOc2ccc(OC(F)(F)F)cc2)CC1,2,nt,nt,nt,-19,nt,nt
Cc1cccc2nc(-c3cccc(NC(=O)c4ccc(Cl)cc4)c3)cn12,7,15,-10,1,-20,58*,24
COC(=O)C1=C(C)OC(N)=C(C#N)C1C1CCCCC1 (centres undefined),0,3,-6,0,-7,26*,0
CCCCN(CC)CCNC(=O)c1cc2c(=O)[nH]c3ccc(C)cc3c2s1,1,1,-2,2,-7,29*,-4
Cc1cc(=O)oc(C)c1C(=O)N1CCN(C)CC1,3,13,-1,0,-1,25*,-1
CCCCOc1ccc(C(=O)NC2CCCCN(Cc3ccc(Cl)cc3)C2=O)cc1 (centres undefined),0,nt,nt,nt,-2,nt,nt
COc1cccc(/C=N/NC(=O)c2cc3c(OC)cccc3[nH]2)c1O,-5,-9,-3,1,-4,6,nt
CN(C)C(=S)NC(=S)Nc1ccc2ccccc2c1,-12,-1,0,1,-4,15,nt
Cc1ccc(N2C(=O)c3cccc4c(C(=O)O)ccc(c34)C2=O)cc1,2,1,nt,2,1,9,nt
O=C(Nc1ccccc1)Oc1ccccc1N1CCOCC1,-1,-14,-5,-1,-1,2,nt
O=C(NNc1nc2cc3c(cc2s1)OCCO3)c1ccc(F)cc1,5,-2,-2,0,18,-8,nt
COc1cc([N+](=O)[O-])ccc1NC(=O)COC(=O)c1ccc(NC(N)=O)cc1,-13,14,-1,-1,4,29*,20
CC(=O)Nc1ccc(C(/C=C/c2ccccc2)Cc2ccccc2)cc1 (centres undefined),-1,nt,nt,nt,-22,nt,nt
N#Cc1ccc(-c2nc3ccc(Br)cn3c2Cc2cccc(F)c2)cc1,2,11,-2,0,-25,-2,nt
O=C(Cc1c[nH]c2ccccc12)Nc1ccc(Nc2cccnc2)c(-c2cc(F)cc(F)c2)c1,3,5,nt,0,-47,25*,20
CC(=O)n1cc(/C=N/NC(=O)c2ccc(Cl)cc2)c2ccccc21,1,2,-3,3,3,27*,-2
Cn1c(=O)c2c(nc(SCc3cccnc3)n2Cc2ccccc2)n(C)c1=O,-2,-10,-1,0,4,26*,6
SMILES,Rev-erbA mod,ASAP1 inh,bovine MsrA act,MsrA inhibitor,HGIII-sPLA2 inh,ARFGAP1 inh,ARFGAP1 inh conf
O=C(Nc1ccc(F)cc1)Nc1c(-c2ccccc2)nc2ncccn12,3,nt,nt,nt,12,nt,nt
O=S(=O)(CC1NCc2cc(F)ccc21)NCc1ccccc1 (centres undefined),4,nt,nt,nt,0,nt,nt
COc1[nH]c2ccc(F)cc2c1C(=O)OCC1CCN(CCNS(C)(=O)=O)CC1,4,-12,0,0,-12,28*,2
Cc1cccc(N2C(=O)C3CCCN3C2=S)c1 (centres undefined),1,10,-10,-1,-48,-3,nt
O=C(Cc1c[nH]c2ccccc12)Nc1ccc(Nc2cccnc2)c(-c2ccc(OC(F)(F)F)cc2)c1,9,4,nt,1,-31,27*,10
CCOC(=O)[C@]12CCCCC/C=C\1N(Cc1ccc(OC)cc1)C(=O)[C@H]2CC(=O)NCc1cccc(C(F)(F)F)c1,-1,nt,nt,nt,-13,nt,nt
COc1ccc(NC(=O)c2ccc3c(c2)C(=O)N(Cc2ccncc2)C3=O)cc1S(N)(=O)=O,-17,-1,0,0,19,35*,13
CCOC(=O)CC[C@H]1CC[C@]2(CCCN(C(=O)c3ccco3)C2)O1,-2,nt,nt,nt,9,nt,nt
O=S1(=O)c2c(cccc2N2CCC[C@H]2CO)OCCCN1C1CC1,2,nt,nt,nt,4,nt,nt
N#Cc1c(NC(=O)C2CC(c3c(F)cccc3Cl)=NO2)sc2c1CCC2 (centres undefined),3,4,-1,0,4,35*,56*
COc1ccc(-n2c(=O)c3c4c(sc3n(CC(=O)Nc3cc(C)[nH]n3)c2=O)CCCC4)c(OC)c1,-1,10,-8,0,-11,33*,33*
CCCCC(CCc1ccccn1)C(=O)c1ccccc1 (centres undefined),-4,-11,-3,0,-4,-6,nt
C=C(C)COc1ccc(-c2[nH]ncc2-c2ccc(OC)cc2)c(O)c1,6,-3,-2,0,-31,26*,7
C=CCOc1ccc(/C=C\c2nc(O)c([N+](=O)[O-])c(=O)[nH]2)cc1OC,nt,nt,-4,nt,nt,nt,nt
C=CCn1c(C)nnc1SCC(=O)Nc1ccccc1C(=O)NC1CC1,5,4,-2,-3,7,25*,-3
CCOC(=O)/C(=N/Nc1ccc(C)cc1)S(=O)(=O)c1ccc(Cl)cc1,3,6,-2,0,1,2,nt
CCCCOC(=O)NC(NCC(O)c1ccccc1)(C(F)(F)F)C(F)(F)F (centres undefined),1,5,-3,0,3,31*,-6
Fc1ccc(-c2nnc(Cc3ccc(Cl)cc3)o2)cc1,-3,1,-1,0,2,40*,-2
CCN(CC)CCNC(=O)c1ccc(NC(=O)c2cc(-c3ccco3)nc3ccccc23)cc1,-12,4,-4,3,-5,26*,1
Cc1ccc(CNC(=O)Cn2c(=O)c3sccc3n(Cc3ccc([N+](=O)[O-])cc3)c2=O)cc1,0,22,2,-1,1,36*,55*
